We go through six molecules from ChEMBL document CHEMBL1123670, “Inhibitors of cyclic AMP phosphodiesterase. 2. Structural variations of N-cyclohexyl-N-methyl-4-[(1,2,3,5-tetrahydro- 2-oxoimidazo[2,1-b]quinazolin-7-yl)-oxy]butyramide (RS-82856)” (J Med Chem, 1987).

A short description of assay [1]: In vivo inhibition of cyclic AMP phosphodiesterase from rat heart. The following applies: in the assay text read “In vitro” for “In vivo”. The method, boiled down: (§1)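 Cyclic AMP phosphodiesterase prepared from human platelets (IC50, nM) or from rat or dog heart tissue (IC25, nM). Each agent tested at five inhibitor concentrations in triplicate. IC50/IC25 read graphically from the dose-response curve.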

The species entered for assay [2] is Homo sapiens. Kind of assay: Inhibition of ADP-induced platelet aggregation at 100 uM concentration. The format is functional.
Assay [3] has as its target T1, Phosphodiesterase 3 (Homo sapiens, UniProt Q14432+Q13370). Kind of assay: In vitro inhibition of cyclic AMP phosphodiesterase from human platelets.
Assay [4] is filed under the species Homo sapiens. Kind of assay: Ratio of IC50 of inhibition of platelet aggregation to IC50 of inhibition of platelet PDE (Efficacy index). The format is functional. Put shortly: (§2)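 Efficacy index is the IC50 for inhibition of ADP-induced platelet aggregation divided by the IC50 for human platelet PDE inhibition. Both IC50s come from graphical dose-response curves (five concentrations, triplicate).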

Assay [5] in a line: Inhibition of ADP-induced platelet aggregation. It is filed as functional. Put shortly:
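ADP-induced platelet aggregation. Read-out is the rate of change in percentage transmission of the primary aggregation phase after 5 min incubation. Each agent tested at five concentrations in triplicate, with experiments repeated at least twice using platelets from different donors. IC50 (μM) determined graphically.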

In assay [6] the target is T2, Phosphodiesterase; PDE3 & PDE4 (Homo sapiens) (UniProt P27815+Q14432+Q08499+Q07343+Q13370+Q08493). Kind of assay: Inhibition of canine cardiac cAMP phosphodiesterase. It is filed as protein assay. As to conditions: Canis lupus familiaris; target entry is the homologue from another species; call rule not given here. Put shortly:
as §1

Assay [7] concerns the target T1, Phosphodiesterase 3. Kind of assay: Inhibition of human platelet cAMP phosphodiesterase. The method, boiled down:
as §1

Assay [8] addresses T2, Phosphodiesterase; PDE3 & PDE4 (Homo sapiens). Kind of assay: In vivo inhibition of cyclic AMP phosphodiesterase from dog heart. Put shortly: as §1
Assay [9] deals with T1, Phosphodiesterase 3. Kind of assay: Inhibition of human platelet cAMP phosphodiesterase at 10e-4 M.
The target in assay [10] is T1, Phosphodiesterase 3. Kind of assay: Inhibition of human platelet cAMP phosphodiesterase, 20% inhibition at E-4M.
For assay [11], the species on record is Homo sapiens. Kind of assay: Ratio of IC50 of inhibition of platelet aggregation to IC50 of inhibition of platelet PDE. The format is functional. Put shortly: as §2

The molecule `CN(C(=O)CCCOc1ccc2nc3n(c(=O)c2c1)CCN3)C1CCCCC1` displayed an IC25 in assay [1] of 3.7 µM. Moreover, the IC50 result in the assay filed under Homo sapiens [2] was “Not Active”; against Phosphodiesterase 3 [3], 25 µM.
Turning to `CN(C(=O)CCCOc1ccc2c(c1)CN1CC(=O)NC1=N2)C1CCCCC1` [LIXAZINONE], the Ratio in the assay listed under Homo sapiens [4] worked out at 10.8. Also, the IC50 was 0.11 µM in assay [5] and 0.0102 µM against Phosphodiesterase 3 [7]. In assay [6], this molecule registered an IC25 of 0.0041 µM.
Regarding `CN(C(=O)CCCOc1ccc2nc3n(c(=O)c2c1)CC(=O)N3)C1CCCCC1`, in assay [1], the IC25 is 2.9 µM. Also, the half-inhibitory concentration (IC50) result in the assay listed under Homo sapiens [2] is “Not Active”; against Phosphodiesterase 3 [3] it was 5.4 µM.
Take `CN(C(=O)CCCOc1cccc2c1NC1=NC(=O)CN1C2)C1CCCCC1`: the IC25 in assay [8] (Canis lupus familiaris; in the assay text read “In vitro” for “In vivo”; target entry is the homologue from another species) came to 1.6 µM. The molecule further yielded an inhibition against Phosphodiesterase 3 [9] of 20%. For the same molecule, the concentration for half-maximal inhibition (IC50) was above 100 µM on Phosphodiesterase 3 [10] and “Not Active” in the assay listed under Homo sapiens [2].
For `COc1ccc(C(=O)N2CCN(c3ccc4c(c3)CCC(=O)N4)CC2)cc1OC` [VESNARINONE], the Ratio in the assay listed under Homo sapiens [11] is on record as 608. In addition, the half-inhibitory concentration (IC50) against Phosphodiesterase 3 [3] was determined as 6.2 µM.
As for `CC(C)[C@@H]1C(=O)NC2=Nc3ccc(OCCCC(=O)N(C)C4CCCCC4)cc3CN21`, the 25% effect level in assay [8] (Canis lupus familiaris; target entry is the homologue from another species; in the assay text read “In vitro” for “In vivo”) (IC25) was put at 6 µM. For the same molecule, the half-inhibitory concentration (IC50) entry in the assay filed under Homo sapiens [2] is “Not Active”; against Phosphodiesterase 3 [3], 10 µM.

As a reminder, the IC25 is the point of the concentration-response curve where the effect stands at 25%. A lower IC25 goes with an effect from little substance. One may read the IC50 as the concentration at which inhibition is half-maximal. A low value points to greater potency in that assay. Broadly, the inhibition is how much of the control response was suppressed. A higher inhibition goes with a strong effect.
